High-throughput results from PubChem BioAssay.
The list is not random: actives were taken first. Their share in the collection is about 1.5%.
LANA-H2B inh – blocks KSHV LANA binding to histone H2A/H2B. 320,000 compounds, 0.6% hits. cell-free LANA-H2A/H2B peptide, fluorescence polarization. AID 2629. inhibition, % (test concentration not listed); in the data active = inhibition mostly above about 10%, no sharp cut-off; inactive = mostly below about 6.7%
HDAC3 inhib – human HDAC3 inhibition | 320,000 compounds, 0.15% hits | O15379 | recombinant HDAC3, fluorogenic peptide/trypsin coupled, fluorescence | inhibition, % at 8.3 µM; in the data active = inhibition above about 26%, passing the limit was not always enough; inconclusive = no clear call, values can overlap the other calls
Target sequence (O15379 whole entry, looked up): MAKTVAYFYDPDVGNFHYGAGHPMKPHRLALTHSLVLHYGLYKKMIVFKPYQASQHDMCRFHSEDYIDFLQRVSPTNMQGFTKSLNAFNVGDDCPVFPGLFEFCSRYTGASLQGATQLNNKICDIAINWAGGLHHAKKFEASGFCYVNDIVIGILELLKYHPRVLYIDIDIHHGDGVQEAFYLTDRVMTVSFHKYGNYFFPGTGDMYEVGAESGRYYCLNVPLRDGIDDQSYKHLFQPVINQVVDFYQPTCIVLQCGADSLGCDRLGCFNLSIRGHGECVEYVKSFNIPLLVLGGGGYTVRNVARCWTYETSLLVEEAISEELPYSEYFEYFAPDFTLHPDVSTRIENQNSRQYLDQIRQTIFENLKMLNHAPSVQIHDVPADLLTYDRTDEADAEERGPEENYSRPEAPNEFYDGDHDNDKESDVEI
DSG3 Ab inh – inhibitors of pemphigus antibody binding to human desmoglein-3. P32926. DSG3-coupled beads, scFv-anti-DSG3-GFP binding, flow cytometry; hits give low values. binding (percent of control), % at 10 µM. 310,000 compounds, 0.48% hits;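 active = binding more than 3 SD below its plate's average and above zero; inconclusive = below that plate limit but binding exactly zero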;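 note: hits lower antibody fragment binding to DSG3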
Arrestin-AP2 inh – inhibitors of human beta-arrestin and AP2 interaction; 340,000 compounds, 0.31% hits; FITC-arrestin peptide / GST-AP2 beads, flow cytometry; AP2 beta2 appendage carries R879A mutation; inhibition, % at 10 µM;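 active = inhibition above a set limit, near 3 SD of compounds lacking own fluorescence, cut at about 54% in these data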;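 note: plate controls were DMSO wells for no effect and 5 µM unlabelled arrestin peptide for full effect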
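System: GST-AP2 R879A glutathione beads; medium: PBS, Tween 20 0.05%, BSA 0.1%; reagent: fluorescein-tagged arrestin peptide at 50 nM final; schedule: pre-incubation 12 min, peptide binding 1 h, room temperature; detection: flow cytometry, FL1 (488/535 nm); read-out: inhibition as reduced fluorescein signal on beads, percent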
T cell modulator – modulates CD8 T cell binding to vesicles; response (vesicle binding), % at 7 µM; AID 2052; 2C CD8+ T cell-vesicle binding, flow cytometry; hits give low values; 330,000 compounds, 0.068% hits;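 active = response, share of CD8 T cells binding vesicles, and their 90th percentile fluorescence all below set limits, cut at about 80% in these data, passing the limit was not always enough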;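 note: values below 100% mean blocked vesicle binding to the CD8+ T cells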
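System: murine 2C transgenic CD8+ T lymphocytes; also added: QL9-loaded Drosophila micro-vesicles; times: binding 1.5 h at 37 °C; measured by: flow cytometry, PE anti-B7-1 (FL2) versus Alexa647 anti-CD8 (FL8), PFA-fixed; control set: Peptide-free naked vesicles (low) and QL9 vesicles with 0.7% DMSO vehicle (high)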
* = called active by the depositor; i = inactive; ? = inconclusive; / = no result shown; ! = not active in a repeat.

SMILES	LANA-H2B inh	HDAC3 inhib	DSG3 Ab inh	Arrestin-AP2 inh	T cell modulator
C=CCn1c(C)cc(C(=O)COC(=O)CNC(=O)c2ccccc2)c1C	6	0	72*	-3	286
CCCSc1ccc([C@@H]2[C@@H]3C(=O)N(C)C(=O)[C@@H]3[C@]3(C(=O)OC)CCCCN23)cc1OC	-1	21	100	2	684
O=C(COC(=O)C1=COCCO1)Nc1cc(Cl)c(Cl)cc1Cl	3	-1	103	4	156
Fc1cccc(CSc2ncnc3c2oc2ccccc23)c1	1	-7	107	0	208
Cc1ccc(S(=O)(=O)NCCC(=O)N2CCCCCCC2)cc1C	-3	-2	100	5	416
Cc1cc(O)c(C(C)C)cc1C1(c2cc(C(C)C)c(O)cc2C)OC(=O)c2ccccc21	15*	1	104	-6	385
CN(C)c1ccc(NC(=O)c2ccc(N3CCOCC3)nc2)cc1	-1	3	104	25	103
N#Cc1ccc(-c2nnnn2-c2ccc3c(c2)OCO3)cc1	1	3	101	1	352
Cc1ccc(C)c(N2CCN(CC3CCCCC3)CC2)c1	-1	-2	102	5	253
Cc1ccc(C(=O)OCC(=O)Nc2cccc(S(=O)(=O)N3CCCCC3)c2)s1	/	/	94	/	/
CC1=C([N+](=O)[O-])C(c2ccccc2C(F)(F)F)NC(=O)N1C (stereo not drawn)	30*	6	110	-9	269
CCOc1ccccc1C=C1SC(=S)NC1=O	/	/	122	5	/
CC(C)c1ccc[n+](-c2nc([O-])sc2C=O)c1	2	3	102	37	182
COc1ccc(C(CC(=O)c2ccccc2)CC(=O)c2ccccc2)cc1OC	-2	3	97	14	25
C[c-]1[c-](C)[c-](C)[c-](C)[c-]1C.[Fe].c1cc2nccc(N3CCCC3)[c-]2c1 (stereo not drawn)	-1	29*!	80*!	6	207
CCOc1cc(S(=O)(=O)NC2CCCCCC2)ccc1F	22*	4	?	0	246
C[C@@H]1CN([C@H](C)CO)C(=O)CCCn2cc(nn2)CO[C@H]1CN(C)C(=O)Nc1ccccc1	/	/	108	/	/
Clc1ccccc1-c1nnc(-c2ccc3c(c2)OCO3)o1	3	-4	79*	5	185
CN(C(=O)CSc1nnc(C2CC2)n1C1CC1)C1(C#N)CCCCC1	4	-4	103	33	386
CC(=O)NC1C(=O)N(CCN2CCOCC2)c2ccc(Br)cc21 (stereo not drawn)	-2	-5	96	-14	76
COc1cc2ccccc2cc1C(=O)NC(=S)Nc1nnn(C)n1	4	-9	-8.3*	16	410
COc1cc2c(cc1OC)C(SC)=NC1(CCCC1)C2	1	-4	104	5	i
CCCOC(=O)CSc1nc(N)c(C#N)c(-c2ccco2)c1C#N	-1	5	/	4	348
CC(NC(=O)CSc1nnc(COc2ccccc2)o1)c1ccccc1 (stereo not drawn)	20*	-4	102	-1	191
COc1ccccc1C1C(C#N)=C(N)Oc2c1oc(CO)cc2=O (stereo not drawn)	12*	13	106	11	709
SMILES	LANA-H2B inh	HDAC3 inhib	DSG3 Ab inh	Arrestin-AP2 inh	T cell modulator
O=C(CCCN1C(=O)/C(=C/c2cccs2)SC1=S)Nc1cccnc1	-25	-5	68*	1	236
Cc1ccc(/C(O)=C/c2nc3cc(C)ccc3oc2=O)cc1	26*	5	99	-1	356
CCCOC(=O)CSc1nc(N)c(C#N)c(CC)c1C#N	-4	-1	13*	-1	164
O=C(Nc1ccc(C(=O)NC2CCCCC2)cc1)c1cccnc1	14*	-3	121	-10	388
Cc1ccc(C(=O)NCC(=O)N2CCN(c3ncccn3)CC2)s1	18*	-5	98	-11	i
CCOc1ccc(S(=O)(=O)N2CCC(C(=O)NCc3ccncc3)CC2)cc1	-1	-6	100	-3	354
O=C(COC(=O)c1ccc(Cl)nc1)NCc1ccco1	-5	3	103	3	104
COC(=O)c1ccc(-c2sc3nc(N4CCOCC4)c4c(c3c2N)CC(C)(C)OC4)o1	-1	1	38*	12	203
CC(=O)Nc1ccc(NC(=O)CCCSc2nc3ccccc3[nH]2)cc1	-13	1	102	2	291
O=C(CCCn1c(=O)[nH]c2ccccc2c1=O)NCCSCc1ccccc1	-4	-6	23*	-10	123
COCCn1c2nc(=O)n(-c3ccccc3)c(=O)c-2nc2ccccc21	/	/	102	/	/
CC(C)=CCC/C(C)=C/CC/C(C)=N/O	12*	6	/	-4	370
CCCCCC1C(C(=O)OCC)C(=O)NC1(C(=O)OCC)C(=O)OCC (stereo not drawn)	/	/	96	-14	/
O=C1CS/C(=N/N=C/c2cccs2)N1Cc1ccc(F)cc1	4	-2	70*	-5	545
O=C(Nc1ccccc1N1CCCC1)C1CCCO1 (stereo not drawn)	/	/	97	6	/
Cc1ccc(C)c(N=Nc2ccc(O)c3ncccc23)c1	-3	1	80	103*	191
COc1ccc(N2CCN(C(=O)c3cccc(Cn4cc(Cl)cn4)c3)CC2)cc1	3	0	26*	15	140
O=C(CCc1ccccc1)Nc1ccccc1C(F)(F)F	32*	2	109	-1	426
COc1ccc(C(CNC(=O)c2cc3ccccc3cc2O)N2CCOCC2)cc1 (stereo not drawn)	-4	4	107	-4	548
O=C(O)CCNS(=O)(=O)c1ccc2c(c1)OCCCO2	13*	2	98	19	162
O=C(Nc1ccc(Nc2ccccc2)cc1)c1ccccc1	1	2	105	8	411
CCCOc1ccc(-c2c(C(=O)N/N=C/c3ccc(OC)cc3)nnn2-c2nonc2N)cc1	0	-19	/	3	387
O=C(O)c1cc(O)c2c(c1)[C@H]([C@H]1c3cc(C(=O)O)cc(O)c3C(=O)c3c(O[C@@H]4O[C@H](CO)[C@@H](O)[C@H](O)[C@H]4O)cccc31)c1cccc(OC3O[C@H](CO)[C@@H](O)[C@H](O)[C@H]3O)c1C2=O (stereo partly drawn)	8	5	-9.0*	21	849
Cc1cc(Br)c(NC(=O)c2c(-c3c(Cl)cccc3Cl)noc2C)c(Br)c1	-5	2	87	27	26*
O=C(Nc1ccccc1Cl)Nc1ccnn1C1CCN(C(=O)C2CCOC2)CC1 (stereo not drawn)	/	/	97	/	/
